Test results: ChEMBL document CHEMBL1132292, “Potentiation of cADPR-induced Ca(2+)-release by methylxanthine analogues” (1999)

Assays:
Lytechinus pictus [1] = experiment: Calcium release in sea urchin egg homogenate at 2 mM as percent of 1 mM caffeine effect
Lytechinus pictus [2] = experiment: Percent of 1 mM Caffeine effect to release [Ca2+] at 1 mM in sea urchin egg homogenate
[3] = compound was screened for their ability to potentiate [Ca2+] release induced by cADRP(an endogenous modulator of ryanodine receptor) in sea urchin egg homogenates at a concentration 1 mM; type: functional, tissue-based
Outline: (§1)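 Lytechinus pictus egg homogenate (2.5%, from 50% stocks) in Glu-IM (pH 7.2, Hepes). It was Ca2+-loaded for 3 h at room temperature with 0.5 mM ATP, creatine kinase/phosphocreatine, oligomycin, antimycin, azide and 3 μM fluo-3. Fluo-3 fluorescence (ex 490/em 535 nm) was read at 17 °C. Methylxanthine was added 1 min before a slightly releasing cADPR concentration chosen from each experiment's cADPR concentration–response curve. Caffeine was run daily as standard.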

[4] = Calcium release at 2 mM as percent of 1 mM caffeine effect
[5] = compound was screened for their ability to potentiate [Ca2+] release induced by cADRP(an endogenous modulator of ryanodine receptor) in sea urchin egg homogenates at a concentration 2 mM; type: functional, tissue-based
Outline: as §1

[6] = Compound was screened for their ability to potentiate [Ca2+] release induced by cADRP(an endogenous modulator of ryanodine receptor) in sea urchin egg homogenates at a concentration of 2 mM; type: functional, tissue-based
Outline: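 Lytechinus pictus egg homogenate (2.5%, from 50% stocks), Ca2+-loaded 3 h at room temperature in Glu-IM (pH 7.2) with 0.5 mM ATP, phosphocreatine/creatine phosphokinase, oligomycin, antimycin, azide and 3 μM fluo-3. Fluo-3 fluorescence (ex 490/em 535 nm) read at 17 °C. Methylxanthine at 2 mM added 1 min before a daily-chosen, slightly active cADPR concentration. Caffeine run daily as standard.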

| Compound | Activity (Lytechinus pictus [1]) [%] | further results |
| --- | --- | --- |
| CC(O)Cn1c(=O)c2c(ncn2C)n(C)c1=O (stereo not drawn) [PROTHEOBROMINE] | 83 | – |
| CCOC(=O)CCCCCn1c(=O)c2c(ncn2C)n(C)c1=O | – | Activity (Lytechinus pictus [2]): 103% |
| Cn1c(=O)c2c(ncn2CCCCO)n(C)c1=O | 81 | – |
| Cn1c(=O)c2c(ncn2C)n(C)c1=O [CAFFEINE] | – | Potentiation [3]: 100%; Activity [4]: 100% |
| Cn1c(=O)c2c(ncn2CCCCCCO)n(C)c1=O | – | Activity (Lytechinus pictus [2]): 97% |
| Cn1c(=O)c2c(ncn2CCCCCCCCCCO)n(C)c1=O | – | Activity (Lytechinus pictus [2]): 113% |
| Cn1c(=O)c2c(ncn2CCO)n(C)c1=O [ETOFYLLINE] | 43 | – |
| CCOC(=O)Cn1cnc2c1c(=O)n(C)c(=O)n2C | – | Activity (Lytechinus pictus [2]): 87% |
| CC(O)CCCn1cnc2c1c(=O)n(C)c(=O)n2C (stereo not drawn) | 82 | – |
| C=CCn1cnc2c1c(=O)n(C)c(=O)n2C | 100 | – |
| CC(=O)CCCCCn1c(=O)c2c(ncn2C)n(C)c1=O | 96 | – |
| CC(=O)CCCCCn1c(=O)c2c(ncn2CCCCCC(C)=O)n(C)c1=O | 54 | – |
| C#CCn1c(=O)c2c(ncn2CCCCCCC(C)=O)n(C)c1=O | – | Activity (Lytechinus pictus [2]): 98% |
| Cn1c(=O)c2nc[nH]c2n(C)c1=O.O [THEOPHYLLINE] | 106 | – |
| CC(=O)Cn1cnc2c1c(=O)n(C)c(=O)n2C | 65 | – |
| CC(=O)CCCCCn1c(=O)c2c(ncn2CCCC(C)=O)n(C)c1=O | 38 | – |
| CC(=O)CCCn1cnc2c1c(=O)n(CC(C)=O)c(=O)n2C | 6.7 | – |
| CC(=O)CCCCCn1cnc2c1c(=O)n(C)c(=O)n2C | 107 | – |
| CC(=O)CCn1cnc2c1c(=O)n(C)c(=O)n2C | 97 | – |
| CC(=O)Cn1c(=O)c2c(ncn2CC(C)=O)n(C)c1=O | 17 | – |
| CC(=O)CCCCn1cnc2c1c(=O)n(C)c(=O)n2C [LOMIFYLLINE] | 65 | – |

| Compound | Activity (Lytechinus pictus [1]) [%] | further results |
| --- | --- | --- |
| CC(=O)Cn1c(=O)c2c(ncn2C)n(C)c1=O | 43 | – |
| CC(=O)CCn1c(=O)c2c(ncn2C)n(C)c1=O | 46 | – |
| Cn1c(=O)c2ncn(C)c2n(C)c1=O | – | Potentiation [5]: 28.7% |
| CC(=O)CCCCCCCCn1cnc2c1c(=O)n(C)c(=O)n2C | – | Activity (Lytechinus pictus [2]): 62% |
| CC(O)CCCCCn1c(=O)c2c(ncn2C)n(C)c1=O (stereo not drawn) | 54 | – |
| CC(=O)CCCn1cnc2c1c(=O)n(C)c(=O)n2C | 60 | – |
| CC(O)CCCCCn1cnc2c1c(=O)n(C)c(=O)n2C (stereo not drawn) | 105 | – |
| CC(O)Cn1cnc2c1c(=O)n(C)c(=O)n2C (stereo not drawn) [PROXYPHYLLINE] | 47 | – |
| Cn1c(=O)c2[nH]cnc2n(C)c1=O | – | Potentiation [6]: 95.3% |
| O=c1[nH]c(=O)c2nc[nH]c2[nH]1 | – | Potentiation [6]: 41% |
| Cn1c(=O)c2c(ncn2CCCCCc2ccccc2)n(C)c1=O | 70 | – |
| Cn1cnc2c1c(=O)n(CCCCCC(=O)O)c(=O)n2C | – | Activity (Lytechinus pictus [2]): 61% |
| CCOC(=O)CCCCCn1cnc2c1c(=O)n(C)c(=O)n2C | – | Activity (Lytechinus pictus [2]): 145% |
| Cn1c(=O)c2c(ncn2CCCCCC(=O)O)n(C)c1=O | – | Activity (Lytechinus pictus [2]): 9.4% |
| CC(=O)CCCCCCn1cnc2c1c(=O)n(C)c(=O)n2C | 112 | – |
| CC(O)CCCn1c(=O)c2c(ncn2C)n(C)c1=O (stereo not drawn) | 59 | – |
| Cn1c(=O)c2c(ncn2CC(=O)O)n(C)c1=O [ACEFYLLINE] | – | Activity (Lytechinus pictus [2]): 1.4% |
| CC(=O)CCCn1c(=O)c2c(ncn2C)n(C)c1=O | 37 | – |
| CC(=O)CCCCCCn1c(=O)c2c(ncn2C)n(C)c1=O | 76 | – |
| C#CCn1c(=O)c2c(ncn2CCCC(C)=O)n(C)c1=O | 81 | – |
| CC(O)CCCCCCn1cnc2c1c(=O)n(C)c(=O)n2C (stereo not drawn) | – | Activity (Lytechinus pictus [2]): 98% |
